According to article PMC8518898 (Journal of Clinical Pharmacology, 2021):
“Also recorded” adds a separate entry of the source. Like-named read-outs stand apart in the source and are kept apart here. Marks after values point to notes of the source that are not given here. Blank lines part the entries; values can stand above or below the molecule they belong to.

Experiments:
[1] = ref data on file; cited from earlier work
[2] = single oral dose 200-mg abrocitinib/80 μg (500 nCi) [14C]; ref data on file; cited from earlier work
[3] = Phase 1 hepatic impairment study; format: in vivo, human
Summary of the method: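 Single oral dose after an overnight fast, 8 subjects per hepatic function group. Adverse events, vital signs, physical exams, 12-lead ECGs and safety laboratory tests were assessed up to 72 h post-dose. Treatment-emergent events were scored for incidence, severity and causality. Clinically significant lab abnormalities or ongoing events were followed up by telephone or onsite visit at 28–35 days.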

[4] = Phase 1 hepatic impairment study; format: in vivo, human; details: for AUC(0-inf): AUCinf; for AUC(0-inf) / AUC(0-t) / Cmax / tmax / MRAUCinf (ratio of metabolite to abrocitinib for AUCinf) / AUCinf / AUClast: single 200-mg oral dose of abrocitinib; for AUC(0-inf) / AUC(0-t) / Cmax / MRAUCinf (ratio of metabolite to abrocitinib for AUCinf) / AUCinf / AUClast: geometric mean (geometric %CV); for AUC(0-t): AUClast; for tmax: median (range)
[5] = up to 800-mg single dose, repeated total daily doses up to 400 mg; cited from earlier work
[6] = once daily 100 mg or 200 mg; cited from earlier work
[7] = cited from earlier work
JAK1 = details: ref data on file; cited from earlier work
[8] = target: IFN‐α signaling (JAK1/TYK2 kinase dimer); details: read-out: In vitro whole blood IFN‐α IC50, ref data on file; cited from earlier work
tyrosine kinase 2 (TYK2) = details: metabolites; ref data on file; cited from earlier work
[9] = ref data on file; cited from earlier work; remark: listed apart in the source
JAK3 = details: metabolites; ref data on file; cited from earlier work
[10] = ref data on file; cited from earlier work; remark: listed apart in the source
[11] = system: IFN‐α signaling (JAK1/TYK2 kinase dimer); assay: In vitro whole blood inhibition of IFN-α signaling; format: cell-based; details: read-out: unbound IC50 (IC50,u) of IFN‐α signaling; IC50,u = IC50 × [fu / (blood/plasma ratio)]
JAK2 = details: metabolites; ref data on file; cited from earlier work
[12] = human, plasma, po, 200 mg, mild hepatic impairment
[13] = human, plasma, po, 200 mg, moderate hepatic impairment
[14] = human, plasma, po, 200 mg, normal hepatic function
[15] = mild hepatic impairment compared to normal hepatic function
[16] = moderate hepatic impairment compared to normal hepatic function
[17] = mild hepatic impairment, plasma
[18] = moderate hepatic impairment, plasma
[19] = normal hepatic function, plasma

Compound: CCCS(=O)(=O)N[C@H]1C[C@@H](N(C)c2ncnc3[nH]ccc23)C1 [abrocitinib, N‐{cis‐3‐[Methyl(7H‐pyrrolo[2,3‐d]pyrimidin‐4‐yl)amino]cyclobutyl}propane‐1‐sulfo namide]
absolute oral bioavailability [1]: 60% | fraction absorbed [1]: 91% | share of circulating species [2]: 26% | subjects with laboratory abnormality leukocyte esterase (≥1) ([3]; mild hepatic impairment): 4 subjects | subjects reporting diarrhea ([3]; mild hepatic impairment (25%)): 2 subjects | subjects reporting headache ([3]; mild hepatic impairment (25%)): 2 subjects | subjects with treatment-emergent adverse events ([3]; mild hepatic impairment (N = 8)): 3 subjects | subjects with laboratory abnormality leukocyte esterase (≥1) ([3]; moderate hepatic impairment): 5 subjects | subjects reporting adverse events ([3]; moderate hepatic impairment (N = 8)): No subjects | subjects with laboratory abnormality leukocyte esterase (≥1) ([3]; normal hepatic function): 1 subject | safety and tolerability ([3]; single 200-mg oral dose, all 3 hepatic function groups): generally safe and well tolerated | AUC(0-inf) [4, 12]: 7450 ng·h/mL | AUC(0-inf) [4, 13]: 8600 ng·h/mL | AUC(0-inf) [4, 14]: 5590 ng·h/mL | AUC(0-t) [4, 12]: 7430 ng·h/mL | AUC(0-t) [4, 13]: 8550 ng·h/mL | AUC(0-t) [4, 14]: 5550 ng·h/mL | Cmax ([4]; human, plasma, po, 200 mg, Cmax, mild hepatic impairment): 1280 ng/mL | Cmax ([4]; human, plasma, po, 200 mg, Cmax, moderate hepatic impairment): 1430 ng/mL | Cmax ([4]; human, plasma, po, 200 mg, Cmax, normal hepatic function): 1350 ng/mL | tmax ([4]; human, plasma, po, 200 mg, tmax, mild hepatic impairment): 2 h | tmax ([4]; human, plasma, po, 200 mg, tmax, moderate hepatic impairment): 1 h | tmax ([4]; human, plasma, po, 200 mg, tmax, normal hepatic function): 2 h | increase in AUCinf [4, 15]: ≈ 33.3% | effect of hepatic impairment on PK and safety ([4]; mild or moderate hepatic impairment): no clinically relevant effect | increase in AUCinf [4, 16]: ~54.0% | safety and tolerability of higher doses [5]: safe and well tolerated | efficacy and tolerability in moderate to severe atopic dermatitis [6]: effective and well tolerated; also recorded: safe and efficacious | median tmax ([7]; healthy subjects, suspension, doses of 3 to 200 mg): < 1 h | increases in Cmax and AUCτ with increasing dose ([7]; multiple dose, total daily dose 30 mg up to 400 mg): greater than proportional | increases in AUCinf, dose proportionality ([7]; single doses 400 and 800 mg): greater than dose proportional | Cmax dose proportionality ([7]; single-dose range 3 to 800 mg): increased proportionally with dose

unadjusted geometric mean ratio for MRAUCinf [4, 15]: 0.239 | MRAUCinf (ratio of metabolite to abrocitinib for AUCinf) ([4]; mild hepatic impairment): 0.05 (54) | tmax ([4]; mild hepatic impairment): 1.50 (1.00‐4.00) h | AUCinf [4, 17]: 357.6 (49) ng • h/mL | AUClast [4, 17]: 338.1 (52) ng • h/mL | Cmax [4, 17]: 56.3 (54) ng/mL | unadjusted geometric mean ratio for MRAUCinf [4, 16]: 0.320 | MRAUCinf (ratio of metabolite to abrocitinib for AUCinf) ([4]; moderate hepatic impairment): 0.06 (111) | tmax ([4]; moderate hepatic impairment): 2.00 (1.00‐3.00) h | AUCinf [4, 18]: 552.7 (51) ng • h/mL | AUClast [4, 18]: 534.9 (52) ng • h/mL | Cmax [4, 18]: 68.9 (57) ng/mL | MRAUCinf (ratio of metabolite to abrocitinib for AUCinf) ([4]; normal hepatic function): 0.19 (100) | tmax ([4]; normal hepatic function): 2.00 (1.00‐3.00) h | AUCinf [4, 19]: 1120 (28) ng • h/mL | AUClast [4, 19]: 1102 (29) ng • h/mL | Cmax [4, 19]: 241.5 (50) ng/mL | IC50 [11]: 165 nM
Compound: CN(c1ncnc2[nH]ccc12)C1CC(NS(=O)(=O)CCCO)C1 (stereo not drawn) [M1]
pharmacological activity of metabolite (JAK1): active metabolites | IC50 [8]: 296 nM | share of circulating species [2]: 11% | JAK1 enzyme kinase selectivity over TYK2 (tyrosine kinase 2 (TYK2)): ~74 fold | fraction unbound in plasma (fu) [9]: 0.63 | JAK1 enzyme kinase selectivity over JAK3 (JAK3): > 230 fold | blood/plasma ratio [10]: 1.13 | JAK1 enzyme kinase selectivity over JAK2 (JAK2): approximately 26 fold

unadjusted geometric mean ratio for MRAUCinf [4, 15]: 0.680 | MRAUCinf (ratio of metabolite to abrocitinib for AUCinf) ([4]; mild hepatic impairment): 0.15 (25) | tmax ([4]; mild hepatic impairment): 2.50 (1.00‐4.00) h | AUCinf [4, 17]: 1178 (22) ng • h/mL | AUClast [4, 17]: 1081 (25) ng • h/mL | Cmax [4, 17]: 139.9 (29) ng/mL | unadjusted geometric mean ratio for MRAUCinf [4, 16]: 0.655 | MRAUCinf (ratio of metabolite to abrocitinib for AUCinf) ([4]; moderate hepatic impairment): 0.15 (78) | tmax ([4]; moderate hepatic impairment): 2.00 (2.00‐4.00) h | AUCinf [4, 18]: 1309 (38) ng • h/mL | AUClast [4, 18]: 1192 (43) ng • h/mL | Cmax [4, 18]: 119.2 (43) ng/mL | MRAUCinf (ratio of metabolite to abrocitinib for AUCinf) ([4]; normal hepatic function): 0.22 (56) ^b | tmax ([4]; normal hepatic function): 2.00 (1.00‐3.00) h | AUCinf [4, 19]: 1519 (36) ^b ng • h/mL | AUClast [4, 19]: 1395 (35) ng • h/mL | Cmax [4, 19]: 253.1 (40) ng/mL | IC50 [11]: 50.6 nM
Compound: C[C@H](O)CS(=O)(=O)NC1CC(N(C)c2ncnc3[nH]ccc23)C1 (stereo partly drawn) [M2]
pharmacological activity of metabolite (JAK1): active metabolites | IC50 [8]: 90.5 nM | share of circulating species [2]: 12% | JAK1 enzyme kinase selectivity over TYK2 (tyrosine kinase 2 (TYK2)): 68 fold | fraction unbound in plasma (fu) [9]: 0.71 | JAK1 enzyme kinase selectivity over JAK3 (JAK3): > 559 fold | blood/plasma ratio [10]: 1.27 | JAK1 enzyme kinase selectivity over JAK2 (JAK2): 49 fold
